Assay results: ChEMBL document CHEMBL4706568, “Some thermodynamic effects of varying nonpolar surfaces in protein-ligand interactions” (Eur J Med Chem, 2020)
Square brackets hold non-standard residues; d marks the D form. Peptide text beside a SMILES is read from it. * marks the point of attachment. pY = N[C@@H](Cc1ccc(OP(=O)(O)O)cc1)C(=O)O; NHPhenethyl = c1ccc(CCN*)cc1; Ac6c = NC1(C(=O)O)CCCCC1; NHBn = c1ccc(CN*)cc1

Columns and labels:
[1] = target: Growth factor receptor-bound protein 2 (Homo sapiens) (UniProt P62993); test: Binding affinity to Grb2-SH2 domain (53 to 163 residues) (unknown origin) expressed in Escherichia coli assessed as change in entropy by ITC analysis
Method in brief: (§1)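 Grb2 SH2 residues 53–163 expressed in E. coli SG13009 (IPTG induction), purified by phosphotyrosine affinity, Q-Sepharose and size exclusion to isolate monomer. Protein diluted to 65–85 μM, ligand ~1 mM, both in 50 mM HEPES, 150 mM NaCl, pH 7.50. VP-ITC at 25 °C, ~35 injections of 7–9 μL ligand, buffer heats subtracted, n normalized to 1.00; ≥3 runs averaged.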

[2] = target: Growth factor receptor-bound protein 2 (Homo sapiens) (UniProt P62993); test: Binding affinity to Grb2-SH2 domain (53 to 163 residues) (unknown origin) expressed in Escherichia coli assessed as change in enthalpy by ITC analysis; method in brief: as §1
[3] = target: Growth factor receptor-bound protein 2 (Homo sapiens) (UniProt P62993); test: Binding affinity to Grb2-SH2 domain (53 to 163 residues) (unknown origin) expressed in Escherichia coli assessed as association constant by ITC analysis; method in brief: as §1
[4] = target: Growth factor receptor-bound protein 2 (Homo sapiens) (UniProt P62993); test: Binding affinity to Grb2-SH2 domain (53 to 163 residues) (unknown origin) expressed in Escherichia coli assessed as change in gibbs free energy by ITC analysis; method in brief: as §1

Row | -TdeltaS [1] [kcal/mol] | deltaH [2] [kcal/mol] | Ka [3] | deltaG [4] [kcal/mol] | Compound
1 | -1.9 | -7.9 | 1.6 10^7/M | -9.8 | CC(=O)N[C@@H](Cc1ccc(OP(=O)(O)O)cc1)C(=O)NC1(C(=O)N[C@@H](CC(N)=O)C(=O)NCCCC(C)C)CCCCC1
2 | -1.3 | -8.8 | 2.6 10^7/M | -10.1 | CC(=O)N[C@@H](Cc1ccc(OP(=O)(O)O)cc1)C(=O)NC1(C(=O)N[C@@H](CC(N)=O)C(=O)NCCCc2ccccc2)CCCCC1
3 | -2.8 | -6.7 | 1.1 10^7/M | -9.5 | CC(=O)N[C@@H](Cc1ccc(OP(=O)(O)O)cc1)C(=O)NC1(C(=O)N[C@@H](CC(N)=O)C(=O)NCc2cn(C)c3ccccc23)CCCCC1
4 | -2 | -7.8 | 1.7 10^7/M | -9.8 | CC(=O)N[C@@H](Cc1ccc(OP(=O)(O)O)cc1)C(=O)NC1(C(=O)N[C@@H](CC(N)=O)C(=O)NCCCCC(C)C)CCCCC1
5 | -2 | -8.1 | 2.4 10^7/M | -10.1 | CC(=O)N[C@@H](Cc1ccc(OP(=O)(O)O)cc1)C(=O)NC1(C(=O)N[C@@H](CC(N)=O)C(=O)NCCc2cn(C)c3ccccc23)CCCCC1
6 | -0.8 | -8.5 | 0.7 10^7/M | -9.3 | CC(=O)N[C@@H](Cc1ccc(OP(=O)(O)O)cc1)C(=O)NC1(C(=O)N[C@@H](CC(N)=O)C(N)=O)CCCCC1 (Ac-[pY]-[Ac6c]-Asn-NH2)
7 | -0.2 | -10.2 | 4.9 10^7/M | -10.4 | CC(=O)N[C@@H](Cc1ccc(OP(=O)(O)O)cc1)C(=O)NC1(C(=O)N[C@@H](CC(N)=O)C(=O)NCCCc2cn(C)c3ccccc23)CCCCC1
8 | -2.3 | -7.9 | 2.8 10^7/M | -10.2 | CC(=O)N[C@@H](Cc1ccc(OP(=O)(O)O)cc1)C(=O)NC1(C(=O)N[C@@H](CC(N)=O)C(=O)NCCCCCc2ccccc2)CCCCC1
9 | -1.4 | -9.1 | 4.7 10^7/M | -10.5 | CC(=O)N[C@@H](Cc1ccc(OP(=O)(O)O)cc1)C(=O)NC1(C(=O)N[C@@H](CC(N)=O)C(=O)NCCCc2ccc(Cl)cc2)CCCCC1
10 | -2.1 | -7.7 | 1.5 10^7/M | -9.8 | CC(=O)N[C@@H](Cc1ccc(OP(=O)(O)O)cc1)C(=O)NC1(C(=O)N[C@@H](CC(N)=O)C(=O)NCCCCc2ccccc2)CCCCC1
11 | -1 | -9.1 | 2.7 10^7/M | -10.1 | CC(=O)N[C@@H](Cc1ccc(OP(=O)(O)O)cc1)C(=O)NC1(C(=O)N[C@@H](CC(N)=O)C(=O)NCCCn2ccc3ccccc32)CCCCC1
12 | -1.2 | -9.1 | 3.5 10^7/M | -10.3 | CC(=O)N[C@@H](Cc1ccc(OP(=O)(O)O)cc1)C(=O)NC1(C(=O)N[C@@H](CC(N)=O)C(=O)NCCCc2c[nH]c3ccccc23)CCCCC1
13 | -2.1 | -7.7 | 1.5 10^7/M | -9.8 | CC(=O)N[C@@H](Cc1ccc(OP(=O)(O)O)cc1)C(=O)NC1(C(=O)N[C@@H](CC(N)=O)C(=O)NCCc2ccccc2)CCCCC1 (Ac-[pY]-[Ac6c]-Asn-NHPhenethyl)
14 | -1 | -9.6 | 6 10^7/M | -10.6 | CC(=O)N[C@@H](Cc1ccc(OP(=O)(O)O)cc1)C(=O)NC1(C(=O)N[C@@H](CC(N)=O)C(=O)NCCCc2cccc3ccccc23)CCCCC1
15 | -1.7 | -8.6 | 4 10^7/M | -10.3 | CC(=O)N[C@@H](Cc1ccc(OP(=O)(O)O)cc1)C(=O)NC1(C(=O)N[C@@H](CC(N)=O)C(=O)NCCCc2ccc(C)cc2)CCCCC1
16 | -1.9 | -8 | 1.9 10^7/M | -9.9 | CC(=O)N[C@@H](Cc1ccc(OP(=O)(O)O)cc1)C(=O)NC1(C(=O)N[C@@H](CC(N)=O)C(=O)NCCCC2CCCCC2)CCCCC1
17 | -2.1 | -7.5 | 1.2 10^7/M | -9.6 | CC(=O)N[C@@H](Cc1ccc(OP(=O)(O)O)cc1)C(=O)NC1(C(=O)N[C@@H](CC(N)=O)C(=O)NCc2ccccc2)CCCCC1 (Ac-[pY]-[Ac6c]-Asn-NHBn)
18 | -1.4 | -9.1 | 5 10^7/M | -10.5 | COc1ccc(CCCNC(=O)[C@H](CC(N)=O)NC(=O)C2(NC(=O)[C@H](Cc3ccc(OP(=O)(O)O)cc3)NC(C)=O)CCCCC2)cc1
